Test results reported in ChEMBL document CHEMBL1125163, “Evolution of a series of peptidoleukotriene antagonists: synthesis and structure-activity relationships of 1,6-disubstituted indoles and indazoles” (J Med Chem, 1990).
Values belong to the compound of their own block, whether it stands above or below them. Calls of active or inactive are those of the source. No cut-off for these calls is given here.

Assays:
[1] = organism: Cavia porcellus; experiment: Percent inhibition of the LTE4- induced contraction of guinea pig tracheal spirals at the concentration of 3.3 uM; format: functional; settings: Trachea
Summary of the method: (§1)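 Guinea pig trachea cut into spiral strips, each trachea split into paired sections. Tissue bath at 37 °C in modified Krebs buffer gassed with 95% O2/5% CO2, 2 g resting tension, 60 min stabilization. After reproducible responses to 10 nM LTE4, compound was added for 10 min, then LTE4 challenge repeated. Percent inhibition is the 2nd vs 3rd response, adjusted by subtracting the vehicle-treated paired section. Paired t test, p < 0.05.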

[2] = system: Cysteinyl leukotriene receptor (Cavia porcellus); experiment: Inhibition of the LTE4- induced contraction of guinea pig tracheal spirals at 10 uM; Not significant.; settings: Trachea
[3] = organism: Cavia porcellus; experiment: Percent inhibition of the LTE4- induced contraction of guinea pig tracheal spirals at the concentration of 5 uM; format: functional; settings: Trachea; summary of the method: as §1
[4] = system: Cysteinyl leukotriene receptor (Cavia porcellus); experiment: Inhibition of the LTE4- induced contraction of guinea pig tracheal spirals at 10 uM.; settings: Trachea
[5] = organism: Cavia porcellus; experiment: Percent inhibition of the LTE4- induced contraction of guinea pig tracheal spirals at the concentration of 1 uM; format: functional; settings: Trachea; summary of the method: as §1
[6] = pKB value of the compound
Summary of the method: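 Guinea pig tracheal strips at 37 °C in Krebs buffer. Cumulative LTE4 concentration-response curves were built in log increments, with responses expressed as % of the maximum to 30 µM carbachol. Antagonist was incubated 30 min before the curve, with vehicle on paired controls. EC50 came from linear regression. KB = [antagonist]/(dose ratio − 1) by the Furchgott method. One curve per tissue.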

[7] = Selectivity ratio of the compound; format: functional
[8] = organism: Cavia porcellus; experiment: Percent inhibition of the LTE4- induced contraction of guinea pig tracheal spirals at the concentration of 1.0 uM; format: functional; settings: Trachea; summary of the method: as §1
[9] = organism: Cavia porcellus; experiment: Percent inhibition of the LTE4- induced contraction of guinea pig tracheal spirals at concentration of 10 uM; Not significant; format: functional; settings: Trachea; summary of the method: as §1
[10] = organism: Cavia porcellus; experiment: Percent inhibition of the LTE4- induced contraction of guinea pig tracheal spirals at the concentration of 0.1 uM; format: functional; settings: Trachea; summary of the method: as §1
[11] = organism: Cavia porcellus; experiment: Percent inhibition of the LTE4- induced contraction of guinea pig tracheal spirals at the concentration of 1.0 uM; Not significant; format: functional; settings: Trachea; summary of the method: as §1
[12] = organism: Cavia porcellus; experiment: Percent inhibition of the LTE4- induced contraction of guinea pig tracheal spirals at the concentration of 5 uM; Not significant; format: functional; settings: Trachea; summary of the method: as §1
[13] = organism: Cavia porcellus; experiment: Percent inhibition of the LTE4- induced contraction of guinea pig tracheal spirals at the concentration of 0.33 uM; format: functional; settings: Trachea; summary of the method: as §1

inhibition [2]: inactive
Compound: CCCCCC(=O)Nc1ccc2cn(Cc3ccc(C(=O)O)cc3)nc2c1

inhibition [4]: 62%
Compound: CCCCCC(=O)Nc1ccc2cnn(Cc3ccc(C(=O)O)cc3)c2c1

pKB [6]: 6.4
Compound: CCCc1c(OCc2ccc(C(=O)O)cc2OC)ccc(C(C)=O)c1O
inhibition at 1 µM [5]: 38% | Selectivity ratio [7]: 50

inhibition [4]: 44%
Compound: COc1cc(C(=O)O)ccc1Cn1ccc2ccc(NC(=O)Cc3ccc(Cl)cc3)cc21

inhibition [2]: inactive
Compound: CCCCCC(=O)Nc1ccc2cn(Cc3ccccc3C(=O)O)nc2c1

inhibition [4]: 29%
Compound: COc1cc(C(=O)O)ccc1Cn1ccc2ccc(NC(=O)Cc3ccc(C)cc3)cc21

inhibition [2]: inactive
Compound: COc1cc(C(=O)O)ccc1Cn1ccc2ccc(NC(=O)CCCCCNC(C)=O)cc21

inhibition [2]: inactive
Compound: CCCCCC(=O)Nc1ccc2nn(Cc3ccc(C(=O)O)cc3)cc2c1

inhibition [2]: inactive
Compound: COc1cc(C(=O)O)ccc1Cn1ccc2ccc(NS(=O)(=O)Cc3ccccc3)cc21

inhibition [4]: 22%
Compound: CCC(C(=O)Nc1ccc2cn(Cc3ccc(C(=O)O)cc3OC)nc2c1)c1ccccc1 (stereo not given)

inhibition [2]: inactive
Compound: COc1cc(C(=O)O)ccc1Cn1ccc2ccc(NC(=O)CCCCCCC(=O)O)cc21

inhibition [2]: inactive
Compound: CCCCCC(=O)Nc1ccc2c(cnn2Cc2ccc(C(=O)O)cc2)c1

More lines, now with the values behind:

Compound: COc1cc(C(=O)O)ccc1Cn1ccc2ccc(NC(=O)OC(C)(C)C)cc21
inhibition at 3.3 µM [1]: 10%

Compound: CCCCCCCC(=O)Nc1ccc2ccn(Cc3ccc(C(=O)O)cc3OC)c2c1
inhibition at 5 µM [3]: 53%

Compound: COc1cc(C(=O)O)ccc1Cn1ccc2ccc(NC(=O)C(C)(C)c3ccccc3)cc21
inhibition at 3.3 µM [1]: 23%

Compound: CCCCCC(=O)N(C)c1ccc2ccn(Cc3ccc(C(=O)O)cc3OC)c2c1
inhibition [2]: inactive

Compound: COc1cc(C(=O)O)ccc1Cn1ccc2ccc(NC(=O)NC3CCCC3)cc21
inhibition at 1 µM [5]: 73%

Compound: CCCC(C(=O)Nc1ccc2ccn(Cc3ccc(C(=O)O)cc3OC)c2c1)C1CCCC1 (stereo not given)
inhibition at 1 µM [8]: 62%

Compound: COc1cc(C(=O)O)ccc1Cn1ccc2ccc(NC(=O)Cc3ccc(-c4ccccc4)cc3)cc21
inhibition [2]: inactive

Compound: CCCCCC(=O)Nc1cccc2c1ccn2Cc1ccc(C(=O)O)cc1OC
inhibition [4]: 29%

Compound: CCCC/N=C(\S)Nc1ccc2ccn(Cc3ccc(C(=O)O)cc3OC)c2c1
inhibition [4]: 18%

Compound: CCCCCC(=O)Nc1cccc2cnn(Cc3ccc(C(=O)O)cc3OC)c12
inhibition [9]: inactive

Compound: C/C=C/C=C/C(=O)Nc1ccc2ccn(Cc3ccc(C(=O)O)cc3OC)c2c1
inhibition at 5 µM [3]: 28%

Compound: CCCC(=O)Nc1ccc2ccn(Cc3ccc(C(=O)O)cc3OC)c2c1
inhibition at 5 µM [3]: 42%

Compound: COc1cc(C(=O)O)ccc1Cn1ccc2ccc(NC(=O)C(C)c3ccccc3)cc21 (stereo not given)
inhibition at 3.3 µM [1]: 59%

Compound: COc1cc(C(=O)O)ccc1Cn1ccc2ccc(NC(=O)OC3CCC3)cc21
inhibition at 0.1 µM [10]: 27%

Compound: CCCCCC(=O)Nc1ccc2nn(Cc3ccccc3C(=O)O)cc2c1
inhibition [4]: 13%

Compound: C#CCCC(=O)Nc1ccc2ccn(Cc3ccc(C(=O)O)cc3OC)c2c1
inhibition [4]: 47%

Compound: COc1cc(C(=O)O)ccc1Cn1ccc2ccc(NC(=O)NC3CCCCC3)cc21
inhibition at 3.3 µM [1]: 34%

Compound: COc1cc(C(=O)O)ccc1Cn1ccc2ccc(NC(=O)OC3CCCCC3)cc21
inhibition [11]: inactive

Compound: CCCCCCCCCCCC(=O)Nc1ccc2ccn(Cc3ccc(C(=O)O)cc3OC)c2c1
inhibition [12]: inactive

Compound: COc1cc(C(=O)O)ccc1Cn1ccc2ccc(NC(=O)C(c3ccccc3)C3CCCC3)cc21 (stereo not given)
inhibition at 1 µM [8]: 27%

Compound: COc1cc(C(=O)O)ccc1Cn1ccc2ccc(NC(=O)CC3CCCC3)cc21
inhibition at 0.1 µM [10]: 34%

Compound: CCCCCCCCCC(=O)Nc1ccc2ccn(Cc3ccc(C(=O)O)cc3OC)c2c1
inhibition [2]: inactive

Compound: CCC(C(=O)Nc1ccc2ccn(Cc3ccc(C(=O)O)cc3OC)c2c1)C1CCCCC1 (stereo not given)
inhibition at 0.33 µM [13]: 18%

Compound: COc1cc(C(=O)O)ccc1Cn1ccc2ccc(NC(=O)CC3CCCCC3)cc21
inhibition at 0.33 µM [13]: 53%

Compound: COc1cc(C(=O)O)ccc1Cn1ccc2ccc(NC(=O)CCc3ccccc3)cc21
inhibition [4]: 62%

Compound: COc1cc(C(=O)O)ccc1Cn1ncc2ccc(NC(=O)CC3CCCC3)cc21
inhibition at 0.1 µM [10]: 83%
